# In ChEMBL document CHEMBL3351600, “Sulfur, selenium and tellurium pseudopeptides: synthesis and biological evaluation” (Bioorg Med Chem, 2014):
# What was measured:
# [1] = Growth inhibition of human SF295 cells after 48 hrs; type: functional; details: SF-295, 48 h
# Summary of the method: (§1)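 NCI-60 human tumour cell line panel screen run at the US National Cancer Institute under its standard cytotoxicity protocol. It covers leukaemia, NSCLC, colon, CNS, melanoma, ovarian, renal, prostate and breast lines. An initial single-dose test was followed by five-dose testing with 48 h compound exposure.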
# IGROV-1 = assay: Growth inhibition of human IGROV1 cells after 48 hrs; type: functional; details: IGROV-1, 48 h; summary of the method: as §1
# 786-0 = assay: Growth inhibition of human 786-0 cells after 48 hrs; type: functional; details: 786-0, 48 h; summary of the method: as §1
# Malme-3M = assay: Growth inhibition of human MALME-3M cells after 48 hrs; type: functional; summary of the method: as §1
# Staphylococcus aureus = assay: Antimicrobial activity against Staphylococcus aureus assessed as inhibition at 20 ug/6 mm disk after 1 to 2 days by agar diffusion assay; type: functional
# Summary of the method: (§2)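 Standard agar diffusion: 6-mm paper disks loaded with 20 µg of compound were placed on inoculated plates. Inhibition-zone diameter (mm) was read after 1 and 2 days of growth.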
# [2] = Growth inhibition of human NCI-ADR-RES cells after 48 hrs; type: functional; summary of the method: as §1
# [3] = Octanol-water partition coefficient, log P of the compound by HPLC analysis; type: physicochemical
# Summary of the method: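 Lipophilicity was measured by reversed-phase HPLC on a Nucleosil C18 column with isocratic water/methanol (3:1) at 0.5 ml/min and UV detection at 230 and 245 nm. Dead time was set with thiourea (t0 0.728 min). Retention factor was k = (tR − t0)/t0, and log P came from a calibration against at least six reference compounds.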
# K562 = assay: Growth inhibition of human K562 cells after 48 hrs; type: functional; details: K562, 48 h; summary of the method: as §1
# SK-OV-3 = assay: Growth inhibition of human SKOV3 cells after 48 hrs; type: functional; details: SK-OV-3, 48 h
# Summary of the method: (§3)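 Run by the NCI 58-cell-line screen under its standard cytotoxicity protocol. Compounds were first tested at a single dose, then at five doses. Cells were exposed to compound for 48 h.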
# [4] = Growth inhibition of human LOXIMVI cells after 48 hrs; type: functional; details: LOX IMVI; summary of the method: as §1
# Candida albicans = assay: Antimicrobial activity against Candida albicans assessed as inhibition at 20 ug/6 mm disk after 1 to 2 days by agar diffusion assay; type: functional; summary of the method: as §2
# [5] = Growth inhibition of human OVCAR3 cells after 48 hrs; type: functional; details: OVCAR-3, 48 h; summary of the method: as §1
# NCI-H226 = assay: Growth inhibition of human NCI-H226 cells after 48 hrs; type: functional; details: NCI-H226, 48 h; summary of the method: as §1
# [6] = Growth inhibition of human HCC2998 cells after 48 hrs; type: functional; details: HCC 2998, 48 h; summary of the method: as §1
# A498 = assay: Growth inhibition of human A498 cells after 48 hrs; type: functional; details: A498, 48 h; summary of the method: as §1
# SNB-75 = assay: Growth inhibition of human SNB75 cells after 48 hrs; type: functional; details: SNB-75, 48 h; summary of the method: as §3
# SNB-19 = assay: Growth inhibition of human SNB19 cells after 48 hrs; type: functional; details: SNB-19, 48 h; summary of the method: as §3
# A-431 = assay: Cytotoxicity against human A431 cells assessed as cell viability after 24 hrs incubation by MTT assay; type: functional, cell-based; details: A-431, 24 h
# Summary of the method: (§4)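 Cell lines came from DSMZ; primary human fibroblasts served as non-cancer controls. Cells were grown in medium with 10% FCS, seeded at 50,000 cells/ml, and grown 2 days at 37 °C, 10% CO2. Serial dilutions were then added for 24 h. MTT (final 0.5 mg/ml) was added for 2 h. Formazan was pelleted, PBS-washed, dissolved in isopropanol/0.4% HCl and read at 590 nm. Two parallel experiments were run. IC50 was taken as the concentration giving 50% of untreated-control absorbance.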
# T47D = assay: Growth inhibition of human T47D cells after 48 hrs; type: functional; summary of the method: as §3
# [7] = Cytotoxicity against human fibroblasts assessed as cell viability after 24 hrs incubation by MTT assay; type: cell-based; details: Fibroblast; summary of the method: as §4
# HT-29 = assay: Growth inhibition of human HT-29 cells after 48 hrs; type: functional; details: HT-29, 48 h; summary of the method: as §1
# ACHN = assay: Growth inhibition of human ACHN cells after 48 hrs; type: functional; summary of the method: as §1
# [8] = Growth inhibition of human HOP92 cells after 48 hrs; type: functional; details: HOP-92, 48 h; summary of the method: as §1
# [9] = Growth inhibition of human OVCAR4 cells after 48 hrs; type: functional; details: OVCAR-4, 48 h; summary of the method: as §1
# [10] = Growth inhibition of human BT549 cells after 48 hrs; type: functional; details: BT-549, 48 h; summary of the method: as §1
# TK-10 = assay: Growth inhibition of human TK10 cells after 48 hrs; type: functional; details: TK-10, 48 h; summary of the method: as §3
# [11] = Growth inhibition of human Hs 578T cells after 48 hrs; type: functional; summary of the method: as §1
# NCI-H522 = assay: Growth inhibition of human NCI-H522 cells after 48 hrs; type: functional; details: NCI-H522, 48 h; summary of the method: as §1
# [12] = Growth inhibition of human RXF393 cells after 48 hrs; type: functional; details: RXF 393, 48 h; summary of the method: as §1
# [13] = Growth inhibition of human SF539 cells after 48 hrs; type: functional; details: SF-539, 48 h; summary of the method: as §1
# SK-MEL-5 = assay: Growth inhibition of human SK-MEL-5 cells after 48 hrs; type: functional; details: SK-MEL-5, 48 h; summary of the method: as §3
# [14] = Growth inhibition of human EKVX cells after 48 hrs; type: functional; summary of the method: as §1
# [15] = read-out: pLC50 (the source's name) (converted)
smiles,measurement,setting,value
CC1=C(SCCC(=O)OCC(=O)NCCC[Te]c2ccccc2)C(=O)c2ccccc2C1=O,GI50,[1],1700 nM
same,CC50,[1]; [15],> 100 µM
same,TGI,[1]; read-out: pTGI (converted),6.31 µM
same,GI50,IGROV-1,2140 nM
same,CC50,IGROV-1; [15],35.5 µM
same,TGI,IGROV-1; read-out: pTGI (converted),6.46 µM
same,GI50,786-0,2690 nM
same,LC50,786-0,29.5 µM
same,TGI,786-0; read-out: pTGI (converted),8.32 µM
same,GI50,Malme-3M,2190 nM
same,CC50,Malme-3M; [15],25.7 µM
same,TGI,Malme-3M; read-out: pTGI (converted),6.03 µM
same,diameter of the inhibition zone (DIZ),Staphylococcus aureus,13 mm
same,GI50,[2],2690 nM
same,LC50,[2],55 µM
same,TGI,[2]; read-out: pTGI (converted),10.2 µM
same,logP,[3],3.8
same,GI50,K562,3.55 µM
same,CC50,K562; [15],> 100 µM
same,TGI,K562; read-out: pTGI (converted),34.7 µM
same,GI50,SK-OV-3,1740 nM
same,CC50,SK-OV-3; [15],12.3 µM
same,TGI,SK-OV-3; read-out: pTGI (converted),4.37 µM
same,GI50,[4],2140 nM
same,LC50,[4],75.9 µM
same,TGI,[4]; read-out: pTGI (converted),5.37 µM
same,diameter of the inhibition zone (DIZ),Candida albicans,0 mm
same,GI50,[5],2630 nM
same,CC50,[5]; [15],15.5 µM
same,TGI,[5]; read-out: pTGI (converted),5.5 µM
same,GI50,NCI-H226,1290 nM
same,CC50,NCI-H226; [15],6.61 µM
same,TGI,NCI-H226; read-out: pTGI (converted),2880 nM
same,GI50,[6],1820 nM
same,CC50,[6]; [15],13.5 µM
same,TGI,[6]; read-out: pTGI (converted),4.57 µM
same,GI50,A498,2000 nM
same,LC50,A498,30.2 µM
same,TGI,A498; read-out: pTGI (converted),7.41 µM
same,GI50,SNB-75,1480 nM
same,CC50,SNB-75; [15],24.5 µM
same,TGI,SNB-75; read-out: pTGI (converted),5.89 µM
same,GI50,SNB-19,2630 nM
same,CC50,SNB-19; [15],42.7 µM
same,TGI,SNB-19; read-out: pTGI (converted),10.2 µM
same,IC50,A-431,1000 nM
same,GI50,T47D,2000 nM
same,LC50,T47D,> 100 µM
same,TGI,T47D; read-out: pTGI (converted),5.75 µM
same,IC50,[7],13 µM
same,GI50,HT-29,3.31 µM
same,CC50,HT-29; [15],> 100 µM
same,TGI,HT-29; read-out: pTGI (converted),11 µM
same,GI50,ACHN,2820 nM
same,LC50,ACHN,40.7 µM
same,TGI,ACHN; read-out: pTGI (converted),11 µM
same,GI50,[8],1580 nM
same,CC50,[8]; [15],19.5 µM
same,TGI,[8]; read-out: pTGI (converted),4.9 µM
same,GI50,[9],2140 nM
same,LC50,[9],29.5 µM
same,TGI,[9]; read-out: pTGI (converted),7.41 µM
same,GI50,[10],1660 nM
same,LC50 (concentration killing 50% of cells),[10],9.77 µM
same,TGI,[10]; read-out: pTGI (converted),4.07 µM
same,GI50,TK-10,3.8 µM
same,LC50,TK-10,38 µM
same,TGI,TK-10; read-out: pTGI (converted),12.9 µM
same,GI50,[11],2820 nM
same,LC50,[11],> 100 µM
same,TGI,[11]; read-out: pTGI (converted),> 100 µM
same,GI50,NCI-H522,2510 nM
same,CC50,NCI-H522; [15],47.9 µM
same,TGI,NCI-H522; read-out: pTGI (converted),10.2 µM
same,GI50,[12],1740 nM
same,LC50,[12],12.9 µM
same,TGI,[12]; read-out: pTGI (converted),4.37 µM
same,GI50,[13],2090 nM
same,CC50,[13]; [15],27.5 µM
same,TGI,[13]; read-out: pTGI (converted),6.61 µM
same,GI50,SK-MEL-5,1290 nM
same,CC50,SK-MEL-5; [15],5.25 µM
same,TGI,SK-MEL-5; read-out: pTGI (converted),2630 nM
same,GI50,[14],1120 nM
same,CC50,[14]; [15],53.7 µM
same,TGI,[14]; read-out: pTGI (converted),10.5 µM
